Shown are actives, neighbours in structure and some others; about 3.3% of the full set was active somewhere.
PRMT1 FP inh: PRMT1 methyltransferase inhibitors, primary screen, biochemical, fluorescence polarization; Protein arginine N-methyltransferase 1 (Homo sapiens), Q99873; AID 652257, 2013; inhibition, % at 2.79 µM; hit rate 1.3% among 370,000; recombinant PRMT1, activity-based probe fluorescence polarization;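 active means inhibition above about 21% made by adding two undisclosed values, limit read from the data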
Target sequence (Q99873 whole entry, looked up): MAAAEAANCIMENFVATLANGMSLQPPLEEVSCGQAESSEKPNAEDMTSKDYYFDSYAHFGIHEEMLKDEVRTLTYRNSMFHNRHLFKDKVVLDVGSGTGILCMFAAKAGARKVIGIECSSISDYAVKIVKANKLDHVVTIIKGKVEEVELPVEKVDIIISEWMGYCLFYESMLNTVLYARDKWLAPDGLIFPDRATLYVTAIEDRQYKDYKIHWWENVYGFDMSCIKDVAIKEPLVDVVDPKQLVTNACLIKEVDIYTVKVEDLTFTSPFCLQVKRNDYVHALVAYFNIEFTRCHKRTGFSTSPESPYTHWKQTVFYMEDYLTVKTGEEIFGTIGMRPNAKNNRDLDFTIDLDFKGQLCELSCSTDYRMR
SIAE inh: human SIAE inhibitors, primary screen, biochemical, fluorescence polarization, FP-Rh probe, 1536-well HTS; Sialate O-acetylesterase (Homo sapiens), Q9HAT2; SIAE FP-Rh probe binding; inhibition, % at 9.66 µM; hit rate 0.69% among 370,000; AID 1053197, 2014;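 active means inhibition above a cutoff: mean of compounds within the control limits plus 3 SD of those, cut at about 17% in these data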;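 further: 0% = plate median of compound wells and 100% = probe without SIAE protein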
TCR-CD3 inh: inhibitors of human TCR-CD3 interaction, primary screen, biochemical, fluorescence, TAMRA-labeled TCR probe; AID 651800, 2012; hit rate 0.37% among 360,000; inhibition, % at 9.4 µM; in the data active means inhibition above about 19%;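 further: recombinant mutant TCR 2C K166C tagged with TAMRA read by polarization; 0% = receptor in buffer alone and 100% = receptor with positive control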
rCAG RNA binder: binders of r(CAG) RNA repeats, primary screen, biochemical, fluorescence. inhibition, % at 3 µM. hit rate 1.3% among 370,000. r(CAG) RNA repeat, TO-PRO-1 dye displacement fluorescence;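 active means inhibition above the plate cutoff, the mean of all test compounds on that plate plus 3 SD, cut at about 35% in these data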;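 further: 0% = DMSO alone and 100% = 100 µM mitoxantrone as full dye displacement; higher means more dye released from RNA so lower well fluorescence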
ABHD4 inh: ABHD4 inhibitors, primary screen, biochemical, fluorescence polarization, mouse; AID 720543, 2013; purified mABHD4, FP-Rh probe fluorescence polarization; inhibition, % at 8.92 µM; (Lyso)-N-acylphosphatidylethanolamine lipase (Mus musculus), Q8VD66; hit rate 0.54% among 370,000;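 active means inhibition exceeding the mean over every tested compound plus 3 SD, cut at about 30% in these data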;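 further: 0% = plate median of compound wells and 100% = S159A mutant with DMSO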
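Test system: mouse ABHD4 enzyme, wild type. Reagent: FP-Rh fluorescent activity-based probe, added after compound pre-incubation. Timing: pre-incubation 45 min, probe exposure 60 min, at 25 °C. Technique: FP readout, ex 525 nm / em 598 nm. Benchmarks: high control S159A mutant with DMSO, low control median of compound wells.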
rCAG binder conf: small molecules binding CAG repeat RNA – biochemical, fluorescence, confirmation; shares compounds with rCAG RNA binder; hit rate 70% among 4,300; inhibition, % at 3 µM; r(CAG) RNA repeat, TO-PRO-1 dye displacement fluorescence; AID 652065, 2013;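 active means inhibition above a per-plate cutoff, the mean inhibition of sample wells plus 3 SD, cut at about 35% in these data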;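 further: loss of TO-PRO-1 fluorescence as compound displaces dye from 1x1 AA loop RNA; 0% = DMSO only wells and 100% = 100 µM mitoxantrone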
dCAG dye counter: displacement of TO-PRO-1 from CAG DNA duplex, counter-screen for rCAG RNA repeat binder project, biochemical, fluorescence, TO-PRO-1 dye, d(CAG) DNA oligo; shares compounds with rCAG RNA binder; d(CAG) DNA oligo TO-PRO-1 dye displacement; inhibition, % at 3 µM; hit rate 94% among 4,300; AID 652068, 2013;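 active means inhibition above its plate's cutoff, the mean test-well inhibition plus 3 SD, cut at about 4.8% in these data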;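 further: 0% = DNA dye mix with DMSO and 100% = 100 µM mitoxantrone; hits displace the dye from DNA and so lower well fluorescence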
An asterisk follows results filed as active.

For CCOc1c(P(=S)(N(C)C)N(C)C)c(C)nn1-c1ccccc1 the results were PRMT1 FP inh -1, SIAE inh 8, TCR-CD3 inh 1, rCAG RNA binder -3 and ABHD4 inh 5.
For CCOC(=O)CNC(=O)CSP(=S)(OCC)OCC the results were PRMT1 FP inh -1, SIAE inh -2, TCR-CD3 inh -6, rCAG RNA binder -4 and ABHD4 inh 2.
Cc1nc2ccccc2c(=O)n1-c1ccc(Br)cn1 was read as PRMT1 FP inh -1, SIAE inh -1, TCR-CD3 inh 5, rCAG RNA binder -3 and ABHD4 inh -4.
Screening O=C1NC(=O)C(=Cc2cc3c(cc2[N+](=O)[O-])OCO3)C(=O)N1 returned PRMT1 FP inh 13, SIAE inh 2, TCR-CD3 inh 4, rCAG RNA binder 2 and ABHD4 inh 18.
Screening O=C1NC(=O)N(Cc2ccccc2)C(=O)/C1=C\c1ccco1 returned PRMT1 FP inh 17, SIAE inh -4, TCR-CD3 inh -17, rCAG RNA binder 48*, ABHD4 inh -23, rCAG binder conf 35* and dCAG dye counter 11*.
For COc1ccc(C(SCC(NC(=O)OCc2ccccc2)C(=O)O)c2ccc(OC)cc2)cc1 (configuration not stated) the results were PRMT1 FP inh 2, SIAE inh -2, TCR-CD3 inh -1, rCAG RNA binder 53*, ABHD4 inh -7, rCAG binder conf 53* and dCAG dye counter 14*.
Screening O=C1NC(=O)N(Cc2ccco2)C(=O)/C1=C/c1cccn1CCOc1ccccc1Cl returned PRMT1 FP inh 22*, SIAE inh -24, TCR-CD3 inh -3, rCAG RNA binder 49*, ABHD4 inh -13, rCAG binder conf 11 and dCAG dye counter 5.7*.
For O=S(=O)(c1ccc2ccccc2c1)N1Cc2cc(Br)ccc2-n2nncc2C1 the results were PRMT1 FP inh 0, SIAE inh 1, TCR-CD3 inh -6, rCAG RNA binder 0 and ABHD4 inh 3.
CCCCN1C(=O)/C(=C/c2ccc(N(C)C)cc2)C(=O)N(Cc2ccco2)C1=O was read as PRMT1 FP inh 6, SIAE inh -77, TCR-CD3 inh -40, rCAG RNA binder 54*, ABHD4 inh -85, rCAG binder conf 33 and dCAG dye counter 10*.
CC(C)n1c(=O)c(C=Nc2ccc(S(N)(=O)=O)cc2)c(O)n(Cc2ccco2)c1=O was read as PRMT1 FP inh 3, SIAE inh -12, TCR-CD3 inh -12, rCAG RNA binder 35*, ABHD4 inh -12, rCAG binder conf 20 and dCAG dye counter 9.8*.
Cc1cc(N2CCNC[C@@H]2C)ccc1N1CCN[C@@H](C)C1 was read as PRMT1 FP inh 2, SIAE inh 3, TCR-CD3 inh 7, rCAG RNA binder 2 and ABHD4 inh 5.
CNCC(O)c1ccc(O)cc1 (configuration not stated) was read as PRMT1 FP inh -6, SIAE inh -1, TCR-CD3 inh 5, rCAG RNA binder 2 and ABHD4 inh -1.
Screening Cc1cc(C)cc(N2C(=O)NC(=O)/C(=C\C=C\c3ccco3)C2=O)c1 returned PRMT1 FP inh 15, SIAE inh -31, TCR-CD3 inh -17, rCAG RNA binder 39*, ABHD4 inh -14, rCAG binder conf 15 and dCAG dye counter 7.7*.
COc1ccc(CN2C(=O)NC(=O)/C(=C/c3ccoc3)C2=O)cc1 was read as PRMT1 FP inh -15, SIAE inh -9, TCR-CD3 inh -8, rCAG RNA binder 53*, ABHD4 inh -38, rCAG binder conf 45* and dCAG dye counter 17*.
CC(C)(C)n1nnnc1C1CN=C(c2ccccc2)c2ccccc2N1 (configuration not stated) was read as PRMT1 FP inh -2, SIAE inh -2, rCAG RNA binder -1 and ABHD4 inh 3.
Screening Cc1cc(OCC(=O)NC(Cc2ccc(Cl)cc2)C(=O)O)c2c3c(c(=O)oc2c1)CCCC3 (configuration not stated) returned PRMT1 FP inh -2, SIAE inh -6, TCR-CD3 inh 7, rCAG RNA binder 63*, ABHD4 inh 0, rCAG binder conf 66* and dCAG dye counter 27*.
`COC1CCC(OC2CC(C3(C)CCC4(CC(O)C(C)C(C(C)/C=C(\C)C(=O)C(C)CC(C)C(=O)O)O4)O3)OC3(OC(C4OC(O)(CO)C(C)CC4C)CC3C)C2C)OC1C` (configuration not stated) gave PRMT1 FP inh -3, SIAE inh 2, TCR-CD3 inh -6, rCAG RNA binder 1 and ABHD4 inh -8.
Screening CCc1ccccc1N1C(=O)/C(=C/c2ccc(N3CCN(C)CC3)o2)C(=O)NC1=S returned PRMT1 FP inh 12, SIAE inh -19, TCR-CD3 inh -22, rCAG RNA binder 50*, ABHD4 inh -32, rCAG binder conf 48* and dCAG dye counter 24*.
Screening CC(C)c1ccc(N2C(=O)NC(=O)/C(=C/C=C/c3ccco3)C2=O)cc1 returned PRMT1 FP inh 9, SIAE inh -35, TCR-CD3 inh -19, rCAG RNA binder 54*, ABHD4 inh -23, rCAG binder conf 29 and dCAG dye counter 9.4*.
`Cc1cccc(N2C(=O)/C(=C/c3ccc(N4CCN(C)CC4)o3)C(=O)NC2=S)c1C` gave PRMT1 FP inh 16, SIAE inh -24, TCR-CD3 inh -25, rCAG RNA binder 49*, ABHD4 inh -30, rCAG binder conf 55* and dCAG dye counter 26*.
For CCOc1ccc(N2C(=O)/C(=C\c3cccs3)C(=O)NC2=S)cc1 the results were PRMT1 FP inh 19, SIAE inh -37, TCR-CD3 inh -63, rCAG RNA binder 39*, ABHD4 inh -123, rCAG binder conf 9 and dCAG dye counter 7.3*.
Screening CN1CCc2cc3c(cc2C1)OCO3 returned PRMT1 FP inh -7, SIAE inh 7, TCR-CD3 inh -6, rCAG RNA binder 2 and ABHD4 inh -10.
Screening COP(=S)(OC)Oc1ccc(Sc2ccc(OP(=S)(OC)OC)cc2)cc1 returned PRMT1 FP inh -8, SIAE inh 4, TCR-CD3 inh -5, rCAG RNA binder 39*, ABHD4 inh -16, rCAG binder conf 19 and dCAG dye counter 7.6*.

Screening data deposited in PubChem BioAssay by The Scripps Research Institute Molecular Screening Center.
